The values that follow come from ChEMBL document CHEMBL2177001, “Design, synthesis, and structure-activity relationships of novel pyrazolo[5,1-b]thiazole derivatives as potent and orally active corticotropin-releasing factor 1 receptor antagonists” (J Med Chem, 2012).

Series [1] deals with Liver microsomes. The series is described as follows: Intrinsic clearance in human liver microsomes. The series is classed as ADME, Microsome. The procedure, abridged:
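Metabolic depletion in pooled human liver microsomes (0.1 mg/mL protein), substrate 0.3 μmol/L, final DMSO 0.01%. Matrix: 100 mmol/L phosphate pH 7.4 with 0.1 mmol/L EDTA. Reaction started with an NADPH-generating system (β-NADP+, G6P, MgCl2, G6PDH) and run at 37 °C for 0 and 15 min. Quenched with acetonitrile/methanol plus internal standard; analysed by LC/MS/MS.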

Series [2] is described as follows: Oral bioavailability in Sprague-Dawley rat at 10 mg/kg. The series is classed as ADME, organism-based. Particulars: in vivo. The procedure, abridged: (§1)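 Fasted male Sprague-Dawley rats, n = 3 per route. IV dose 3 mg/kg from a 3 mg/mL solution in 1% ethanol–0.1 mol/L HCl–glucose. PO dose 10 mg/kg from a 2 mg/mL solution in 5% ethanol–0.1 mol/L HCl–glucose. Jugular blood sampled at 0.083 (iv only), 0.25, 0.5, 1, 2, 4, 6 and 8 h. Plasma deproteinized with acetonitrile plus internal standard, quantified by LC/MS/MS. Mean ± SEM of three animals.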

Series [3] in a line: AUC in Sprague-Dawley rat at 10 mg/kg, po. The series is classed as ADME, organism-based. Details: dose 10 mg/kg, route oral. The following applies: plasma. The procedure, abridged:
as §1

Series [4] is described as follows: Tmax in Sprague-Dawley rat at 10 mg/kg, po. The series is classed as ADME, organism-based. On the set-up: dose 10 mg/kg, route oral. Particulars: in vivo. The method in brief: as §1
Series [5] is described as follows: Cmax in Sprague-Dawley rat at 10 mg/kg, po. The series is classed as ADME, organism-based. Details: dose 10 mg/kg, route oral. The following applies: in vivo. The procedure, abridged: as §1
Series [6] can be described thus: AUC in Sprague-Dawley rat at 3 mg/kg, iv. The series is classed as ADME, organism-based. On the set-up: dose 3 mg/kg, route intravenous. Particulars: plasma. The method in brief: as §1
The nature of series [7]: Half life in Sprague-Dawley rat at 3 mg/kg, iv. The series is classed as ADME, organism-based. The following applies: in vivo. On the set-up: dose 3 mg/kg, route intravenous. The method in brief:
as §1

A short description of series [8]: Volume of distribution at steady state in Sprague-Dawley rat at 3 mg/kg, iv. The series is classed as ADME, organism-based. Details: dose 3 mg/kg, route intravenous. The following applies: in vivo, read-out: Vdss. The procedure, abridged: as §1
Series [9] in a line: Plasma clearance in Sprague-Dawley rat at 3 mg/kg, iv. The series is classed as ADME, organism-based. Details: dose 3 mg/kg, route intravenous. The procedure, abridged: as §1

The compound `CCN(c1c(OC)nn2c(-c3c(OC)cc(COC)cc3OC)csc12)C1CCOCC1` yielded an intrinsic clearance in series [1] of 200 µL/min/mg.
Same read-out and setting: with `COCc1cc(OC)c(-c2csc3c(N(CC4CC4)CC4CCCOC4)c(OC)nn23)c(OC)c1` (configuration not stated) the figure was 550 µL/min/mg; with `CCCN(c1c(OC)nn2c(-c3c(Cl)cc(COC)cc3OC)csc12)C1CCOCC1`, 370 µL/min/mg.
The compound `CCCN(c1c(OC)nn2c(-c3c(OC)cc(COCC)cc3OC)csc12)C1CCOCC1` had an intrinsic clearance in series [1] of 340 µL/min/mg.
Same read-out and setting: next, `COCc1cc(OC)c(-c2csc3c(N(CC4CCOCC4)CC4CC4)c(OC)nn23)c(OC)c1`: 460 µL/min/mg; `COCc1cc(OC)c(-c2csc3c(N(CC4CC4)CC4(F)CCOCC4)c(OC)nn23)c(OC)c1`: 550 µL/min/mg.
The same measure, in the same setting: next, `CCCCN(c1c(OC)nn2c(-c3c(OC)cc(C#N)cc3OC)csc12)C1CCOCC1`: 150 µL/min/mg; `COCc1cc(OC)c(-c2csc3c(N(CC4CC4)CC4CCCO4)c(OC)nn23)c(OC)c1` (configuration not stated): 1020 µL/min/mg; `COCc1cc(OC)c(-c2csc3c(N(CC(C)C)C4CCOCC4)c(OC)nn23)c(OC)c1`: 360 µL/min/mg.
Still for that read-out and setting: next, `COCc1cc(OC)c(-c2csc3c(N(C(C)C)C4CCOCC4)c(OC)nn23)c(OC)c1`: 670 µL/min/mg; `COCc1cc(OC)c(-c2csc3c(N(CC4CC4)CC4CCOC4)c(OC)nn23)c(OC)c1` (configuration not stated): 530 µL/min/mg.
Turning to `CCCN(c1c(OC)nn2c(-c3c(OC)cc(C#N)cc3OC)csc12)C1CCOCC1`, the intrinsic clearance in series [1] was found to be 150 µL/min/mg.
For the compound `COCc1cc(OC)c(-c2csc3c(N(CC4CC4)CC4CCCCO4)c(OC)nn23)c(OC)c1` (configuration not stated), in series [1], the intrinsic clearance was determined as 870 µL/min/mg.
Regarding `CCCCN(c1c(OC)nn2c(-c3c(OC)cc(COCC)cc3OC)csc12)C1CCOCC1`, in series [2], the bioavailability (commonly the share of a dose that reaches the circulation, judged against a reference dose that is usually intravenous) came out at 23%. Further, the AUC (as a rule, concentration integrated over time) in [3] is 1240 ng·h/mL; in [6], 1580 ng·h/mL. Also, the Tmax (in general, the time from dosing to the highest level) in series [4] was determined as 0.5 h. For the same compound, the highest level in [5] (Cmax) was 540 ng/mL. Further, the half-life (usually the time in which the quantity being followed falls by half) in series [7] is 5.2 h. Also, the Vd in series [8] was 6.32 L/kg. Besides, the clearance – broadly, a measure of how efficiently the substance is removed, as volume per time – in series [9] is 32.2 mL/min/kg. The intrinsic clearance in series [1] was found to be 220 µL/min/mg.
In series [1], `COCc1cc(OC)c(-c2csc3c(N(CC4CC4)C4CCOCC4)c(OC)nn23)c(OC)c1` registered an intrinsic clearance of 180 µL/min/mg.
Same read-out and setting: next, `COCCN(CC1CC1)c1c(OC)nn2c(-c3c(OC)cc(COC)cc3OC)csc12`: 960 µL/min/mg; `CCCCN(c1c(OC)nn2c(-c3c(OC)cc(COC)cc3OC)csc12)C1CCOCC1`: 200 µL/min/mg.
The same measure, in the same setting: with `COCc1cc(OC)c(-c2csc3c(N(CCC4CC4)C4CCOCC4)c(OC)nn23)c(OC)c1` the figure was 180 µL/min/mg.
Still for that read-out and setting: next, `CCCN(c1c(OC)nn2c(-c3c(OC)cc(COC)cc3OC)csc12)C1CCOCC1`: 220 µL/min/mg.
